For ten compounds, IC50, Activity and Ki results are on record in ChEMBL document CHEMBL1795310, “Novel agmatine and agmatine-like peptidomimetic inhibitors of the West Nile virus NS2B/NS3 serine protease” (Eur J Med Chem, 2011).

What is called IC50 is the concentration that inhibits the measured activity by half. Read a high IC50 as weaker potency in that assay. The term Ki denotes the equilibrium dissociation constant of an inhibitor or competing ligand from its target.

Activity calls are given as the source filed them. The calls are words filed in the database; no cut-off is given here.

Experiment [1] in a line: Inhibition of West Nile virus NS2B-NS3 serine protease preincubated for 1 hr before addition of Pyr-RTKR-AMC fluorogenic substrate by measuring fluorescence every 45 seconds for 1 hr by fluorescence assay. The method, boiled down: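 WNV NS2B/NS3 protease (20 nM) preincubated with varying inhibitor concentrations 1 h at 25 °C in pH 8.0 buffer (10 mM Tris–HCl, 1 mM CHAPS, 20% v/v glycerol). Pyr-RTKR-AMC added to 20 μM final. Fluorescence (ex 355/em 460 nm) read at 37 °C every 45 s for 1 h. Duplicates. IC50 from sigmoidal fit of initial velocity vs log[inhibitor]. Nona-D-Arg-NH2 as positive control.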

The target of experiment [2] is Prothrombin (Homo sapiens) (UniProt P00734). Description: Inhibition of thrombin assessed as fluorescence intensity at 100 uM pretreated for 1 hr before substrate addition measured every 45 seconds for 1 hr. An outline of the steps: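 Assay run with a commercial AFC thrombin kit. Thrombin (40 nM) incubated with inhibitor 1 h at 25 °C in kit reaction buffer, then AFC substrate added. Fluorescence (ex 380/em 500 nm) read at 25 °C. NAPAP served as positive control.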

A short description of experiment [3]: Competitive inhibition of West Nile virus NS2B-NS3 serine protease assessed as rate of Pyr-RTKR-AMC hydrolysis every 45 seconds for 1 hr by Lineweaver-Burk plot analysis. An outline of the steps:
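Inhibitor at 0, 5, 10, 20, 40 and 70 μM preincubated with protease (20 nM) 1 h at 25 °C, pH 8.0 (10 mM Tris–HCl, 1 mM CHAPS, 20% v/v glycerol). Pyr-RTKR-AMC then added at 10–500 μM (seven levels). Hydrolysis followed at 37 °C, ex 355/em 460 nm. Ki from non-linear regression with a competitive inhibition model, alongside a 1/V vs 1/S plot.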

Regarding `N=C(N)NC[C@H]1CCN(C(=O)[C@H](CCCCN)NC(=O)[C@H](CCCCN)NC(=O)Cc2ccc(-c3ccccc3)cc2)C1`, in experiment [1], the IC50 was greater than 100 µM.

As to `N=C(N)NCCNC(=O)[C@H](CCCCN)NC(=O)[C@H](CCCCN)NC(=O)Cc1ccc(-c2ccccc2)cc1`, in experiment [1], the IC50 is greater than 100 µM.

As for `N=C(N)NCC1CCN(C(=O)[C@H](CCCCN)NC(=O)[C@H](CCCCN)NC(=O)Cc2ccc(-c3ccccc3)cc2)CC1`, in experiment [1], the IC50 is greater than 100 µM.

Compound `N=C(N)NC/C=C/CNC(=O)[C@H](CCCCN)NC(=O)[C@H](CCCCN)NC(=O)Cc1ccc(-c2ccccc2)cc1` came in with an IC50 in experiment [1] of 61.2 µM.

Regarding `N=C(N)NC1CCC(NC(=O)[C@H](CCCCN)NC(=O)[C@H](CCCCN)NC(=O)Cc2ccc(-c3ccccc3)cc2)CC1` (stereo partly drawn), in experiment [1], the IC50 was greater than 100 µM.

For `N=C(N)NC[C@@H]1CCN(C(=O)[C@H](CCCCN)NC(=O)[C@H](CCCCN)NC(=O)Cc2ccc(-c3ccccc3)cc2)C1`, the midpoint of inhibition in experiment [1], the IC50, lay at 20 µM. This lies in the double-digit micromolar range.

Take `N=C(N)NCCCCNC(=O)[C@H](CCCCN)NC(=O)[C@H](CCCCN)NC(=O)Cc1ccc(-c2ccccc2)cc1`: the result in experiment [2] was inactive. For the same compound, half-maximal inhibition in experiment [1] (IC50) required 4.7 µM. Moreover, the Ki in experiment [3] came out at 2.05 µM.

The compound `N=C(N)NCCCNC(=O)[C@H](CCCCN)NC(=O)[C@H](CCCCN)NC(=O)Cc1ccc(-c2ccccc2)cc1` had an IC50 in experiment [1] greater than 100 µM.

For the compound `CC(=O)N[C@@H](CCCCN)C(=O)N[C@@H](CCCCN)C(=O)NCCCCNC(=N)N`, the outcome in experiment [2] was inactive. The compound further registered an IC50 in experiment [1] of 18.2 µM.

Consider `N=C(N)NCCCCCNC(=O)[C@H](CCCCN)NC(=O)[C@H](CCCCN)NC(=O)Cc1ccc(-c2ccccc2)cc1`, for which the IC50 in experiment [1] is greater than 100 µM.
